≈ marks a conversion by molar mass, not a printed value. Calls of active or inactive are those of the source. No cut-off for these calls is given here.
Legend:
Pyricularia grisea = experiment: Antifungal activity against Pyricularia grisea assessed as inhibition of germ-tube development by microdilution method; type: functional, organism-based
Outline: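 Pyricularia grisea isolate from infected rice leaves (Thailand), tested in 4% malt extract broth by microdilution. Stock in acetone/malt extract emulsified with 0.2% Tween 80, diluted 2-fold; final range 200–0.78 μg/mL. Inoculum 10⁴ CFU conidia per well. Incubated 16 h at room temperature, stopped with lactophenol blue. Germ-tube size measured by pixel counts of 10 conidia per well. EC50/EC90 by probit; MIC is the first concentration giving total inhibition.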

Cladosporium herbarum = experiment: Antifungal activity against Cladosporium herbarum assessed as inhibition zone in mycelial layer assessed per spot by TLC bioautography assay; type: functional
Outline: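 TLC bioautography with Cladosporium herbarum strain VIAM-MA1511 as the mycelial layer. Compounds were applied as a dilution series from 100 to 25 μg/spot, and plates were held 3 days. The MIC was the first amount in the series that gave a homogeneous inhibition zone in the mycelial layer.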

| Compound | Activity (Pyricularia grisea) | MIC (Cladosporium herbarum) | EC50 (Pyricularia grisea) | MIC (Pyricularia grisea) | EC90 (Pyricularia grisea) | Activity (Cladosporium herbarum) |
| --- | --- | --- | --- | --- | --- | --- |
| CC[C@H]1O[C@@H]1c1cc2ccccc2c(=O)o1 (racemic) | inactive | 50 µg | – | – | – | – |
| CN(CC[C@H](N)CC(=O)N[C@H]1C=C[C@H](n2ccc(N)nc2=O)O[C@@H]1C(=O)O)C(=N)N [BLASTICIDIN_S] | – | – | 13 µg/mL (≈ 30.8 µM) | > 200 µg/mL | – | – |
| COc1cc(O)c2c(c1)C[C@@H](C)OC2=O | – | 25 µg | 47 µg/mL (≈ 226 µM) | 200 µg/mL (≈ 961 µM) | 106 µg/mL (≈ 509 µM) | – |
| CO/N=C(/C(=O)OC)c1ccccc1COc1ccccc1C [KRESOXIM-METHYL] | – | – | 0.003 µg/mL (≈ 0.00957 µM) | > 200 µg/mL | – | – |
| CC/C=C(\Br)c1cc2ccccc2c(=O)o1 | – | <25 µg | 2 µg/mL (≈ 7.17 µM) | 12 µg/mL (≈ 43 µM) | 9 µg/mL (≈ 32.2 µM) | – |
| CCCC(O)c1cc2ccccc2c(=O)o1 (centres undefined) | – | 100 µg | 37 µg/mL (≈ 170 µM) | 100 µg/mL (≈ 458 µM) | 83 µg/mL (≈ 380 µM) | – |
| C=C/C=C/c1cc2ccccc2c(=O)o1 | – | 25 µg | 14 µg/mL (≈ 70.6 µM) | 50 µg/mL (≈ 252 µM) | 45 µg/mL (≈ 227 µM) | – |
| CC(C)CC(=O)OCC#CCc1cc2ccccc2c(=O)o1 [CAPILLARIN ISOVALERATE] | – | – | 5 µg/mL (≈ 16.8 µM) | 25 µg/mL (≈ 83.8 µM) | 13 µg/mL (≈ 43.6 µM) | inactive |
| CCCCc1cc2ccccc2c(=O)o1 [DIHYDROARTEMIDIN] | – | 100 µg | 10 µg/mL (≈ 49.4 µM) | 50 µg/mL (≈ 247 µM) | 40 µg/mL (≈ 198 µM) | – |
| CC/C=C/c1cc2c(O)cccc2c(=O)o1 [ARTEMIDINOL] | – | >100 µg | 12 µg/mL (≈ 55.5 µM) | 50 µg/mL (≈ 231 µM) | 32 µg/mL (≈ 148 µM) | – |
| C[C@@H](O)/C=C/c1cc2ccccc2c(=O)o1 | – | 100 µg | 140 µg/mL (≈ 647 µM) | > 200 µg/mL | 292 µg/mL (≈ 1350 µM) | – |
| CCCCNC(=O)n1c(NC(=O)OC)nc2ccccc21 [BENOMYL] | – | <25 µg | 0.06 µg/mL (≈ 0.207 µM) | 200 µg/mL (≈ 689 µM) | – | – |
| CC#CCc1cc2ccccc2c(=O)o1 [CAPILLARIN] | – | – | 37 µg/mL (≈ 187 µM) | 100 µg/mL (≈ 504 µM) | 92 µg/mL (≈ 464 µM) | inactive |
| CC[C@H](O)[C@H](O)c1cc2ccccc2c(=O)o1 (relative stereo) | inactive | – | – | – | – | – |
| O=c1occc2ccccc12 [ISOCOUMARIN] | – | – | 83 µg/mL (≈ 568 µM) | > 200 µg/mL | – | – |
| CC[C@H](O)Cc1cc2ccccc2c(=O)o1 | – | 100 µg | 25 µg/mL (≈ 115 µM) | > 200 µg/mL | – | – |
| CC(=O)/C=C/c1cc2ccccc2c(=O)o1 | – | <25 µg | 5 µg/mL (≈ 23.3 µM) | 25 µg/mL (≈ 117 µM) | 21 µg/mL (≈ 98 µM) | – |
| CC(O)C#Cc1cc2ccccc2c(=O)o1 (centres undefined) | – | 100 µg | 0.9 µg/mL (≈ 4.2 µM) | 50 µg/mL (≈ 233 µM) | – | – |
| CC[C@@H]1O[C@H]1c1cc2ccccc2c(=O)o1 | – | 25 µg | 93 µg/mL (≈ 430 µM) | > 200 µg/mL | – | – |
| CC/C=C/c1cc2ccccc2c(=O)o1 | – | 100 µg | 11 µg/mL (≈ 54.9 µM) | 25 µg/mL (≈ 125 µM) | 19 µg/mL (≈ 94.9 µM) | – |
| CC[C@H](Cc1cc2ccccc2c(=O)o1)OC | inactive | >100 µg | – | – | – | – |
| CCCC(Br)c1cc2ccccc2c(=O)o1 (centres undefined) | – | 25 µg | 35 µg/mL (≈ 124 µM) | 100 µg/mL (≈ 356 µM) | 96 µg/mL (≈ 341 µM) | – |
| CC(=O)OC(C)/C=C/c1cc2ccccc2c(=O)o1 (centres undefined) | – | 50 µg | 8 µg/mL (≈ 31 µM) | 50 µg/mL (≈ 194 µM) | 30 µg/mL (≈ 116 µM) | – |
| COC1=CC(=O)C[C@@H](C)[C@]12Oc1c(Cl)c(OC)cc(OC)c1C2=O [GRISEOFULVIN] | – | – | 4 µg/mL (≈ 11.3 µM) | > 200 µg/mL | – | – |
| CCC(Br)C(Br)c1cc2ccccc2c(=O)o1 (centres undefined) | – | 100 µg | – | – | – | – |
| CC[C@@H](O)[C@H](O)c1cc2ccccc2c(=O)o1 (relative stereo) | inactive | – | – | – | – | – |
| CC#CCc1cc2cccc(O)c2c(=O)o1 | – | – | 2 µg/mL (≈ 9.34 µM) | 100 µg/mL (≈ 467 µM) | 102 µg/mL (≈ 476 µM) | inactive |
| CCCC(Br)(Br)c1cc2ccccc2c(=O)o1 | – | 50 µg | 22 µg/mL (≈ 61.1 µM) | > 200 µg/mL | – | – |
| CCC#Cc1cc2ccccc2c(=O)o1 [CORFIN] | – | >100 µg | 3 µg/mL (≈ 15.1 µM) | 100 µg/mL (≈ 504 µM) | 99 µg/mL (≈ 499 µM) | – |
| CC/C=C/c1cc2cccc(O)c2c(=O)o1 | – | >100 µg | 4 µg/mL (≈ 18.5 µM) | 25 µg/mL (≈ 116 µM) | 19 µg/mL (≈ 87.9 µM) | – |
